# Laboratory results taken from ChEMBL document CHEMBL5214998, “Development of Macrocyclic PRMT5-Adaptor Protein Interaction Inhibitors” (J Med Chem, 2022).
# Calls of active or inactive are those of the source. The calls are words filed in the database; no cut-off is given here. Numbered stars: 1 amine (or outer) side, 2 acyl side, 3 side chain; on linkers, the order of the positions; unused ones are H or OH. Bridge positions count the residues as written; N and C are the ends. Square brackets hold non-standard residues; d marks the D form. Peptide text beside a SMILES is read from it. * marks the point of attachment. FITC = O=C1OC2(c3ccc(O)cc3Oc3cc(O)ccc32)c2ccc(NC(=S)*)cc21; Hag = O=C([C@H](CCC=[*:3])N[*:1])[*:2]; dAllylGly = C=CC[C@@H](N)C(=O)O
# Experiments:
# Flp-In-T-REx-293 [1] = test: Inhibition of PRMT5/RioK1 protein-protein interaction in human Flp-In-T-REx-293 cells over-expressed with GFP-PRMT5 at 50 uM incubated for 2 hrs by immunoprecipitation assay; assay type: cell-based
# Method in brief: (§1)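 S100 extracts from induced Flp-In T-REx 293 cells expressing GFP-tagged proteins were treated with peptide at 50 µM (or DMSO) for 1 h at room temperature. GFP-Trap beads were then added for 2 h at 4 °C and washed. Co-purified PRMT5, MEP50, RioK1 and pICln were detected by immunoblot with fluorescent secondary antibodies.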
# Flp-In-T-REx-293 [2] = test: Inhibition of PRMT5/RioK1 protein-protein interaction in human Flp-In-T-REx-293 cells over-expressed with GFP-RioK1 at 50 uM incubated for 2 hrs by immunoprecipitation assay; assay type: cell-based; method in brief: as §1
# [3] = Inhibition of full length human ICLN/PRMT5 (unknown origin) protein-protein interaction by fluorescence polarization assay
# PRMT5/MEP50 complex [4] = target: T1, PRMT5/MEP50 complex (Homo sapiens, UniProt O14744); test: Binding affinity to PRMT5/MEP50 (unknown origin) assessed as inhibition constant by FITC- Competitive binding assay; assay type: protein-complex assay
# Method in brief: (§2)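 Competitive FP: 1 nM FITC-labeled tracer peptide with PRMT5-MEP50 (194 nM with tracer 50; 600 nM with tracer 21); unlabeled peptide titrated as two-fold dilutions in 50 mM HEPES, 250 mM NaCl, 1 mM TCEP, 0.01% Tween 20, pH 8.0; room temperature up to 1 h 45 min; read 485/535 nm; triplicate.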
# PRMT5/MEP50 complex [5] = target: PRMT5/MEP50 complex (Homo sapiens, UniProt O14744+Q9BQA1); test: Binding affinity to PRMT5/MEP50 (unknown origin) assessed as dissociation constant by FITC- Competitive binding assay; assay type: protein-complex assay
# PRMT5/MEP50 complex [6] = target: T1, PRMT5/MEP50 complex; test: Inhibition of PRMT5/MEP50 (unknown origin) incubated for 1 to 2 hrs in presence of tracer 50 by competitive fluorescence polarization assay; assay type: protein-complex assay; method in brief: as §2
# [7] = Stability in human U2OS cells assessed as half life incubated upto 24 hrs by HPLC analysis; assay type: ADME, cell-based; conditions: U2OS cell lysate
# PRMT5/MEP50 complex [8] = target: T1, PRMT5/MEP50 complex; test: Inhibition of PRMT5/MEP50 (unknown origin) incubated for 1 to 2 hrs in presence of tracer 21 by competitive fluorescence polarization assay; assay type: protein-complex assay; method in brief: as §2
# Chain of PRMT5/MEP50 complex (Homo sapiens, UniProt O14744+Q9BQA1) (O14744 whole entry): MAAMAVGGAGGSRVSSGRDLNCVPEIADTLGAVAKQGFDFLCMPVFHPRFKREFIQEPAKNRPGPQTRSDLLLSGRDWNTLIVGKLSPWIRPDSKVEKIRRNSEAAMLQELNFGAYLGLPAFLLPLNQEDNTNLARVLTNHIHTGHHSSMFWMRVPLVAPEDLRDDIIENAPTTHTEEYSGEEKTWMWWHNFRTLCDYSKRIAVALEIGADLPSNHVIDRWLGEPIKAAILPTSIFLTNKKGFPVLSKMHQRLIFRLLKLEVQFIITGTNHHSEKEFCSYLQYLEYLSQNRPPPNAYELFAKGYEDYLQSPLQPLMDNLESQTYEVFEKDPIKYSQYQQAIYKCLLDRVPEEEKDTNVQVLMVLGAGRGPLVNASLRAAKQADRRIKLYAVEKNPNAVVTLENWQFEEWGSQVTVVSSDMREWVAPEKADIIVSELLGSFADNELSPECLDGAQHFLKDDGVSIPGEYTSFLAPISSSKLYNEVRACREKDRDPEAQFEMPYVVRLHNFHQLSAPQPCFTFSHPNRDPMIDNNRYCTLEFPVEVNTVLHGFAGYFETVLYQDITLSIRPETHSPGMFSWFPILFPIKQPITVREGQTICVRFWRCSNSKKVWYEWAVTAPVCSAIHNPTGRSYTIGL
# Chain of PRMT5/MEP50 complex (Homo sapiens, UniProt O14744+Q9BQA1) (Q9BQA1 whole entry): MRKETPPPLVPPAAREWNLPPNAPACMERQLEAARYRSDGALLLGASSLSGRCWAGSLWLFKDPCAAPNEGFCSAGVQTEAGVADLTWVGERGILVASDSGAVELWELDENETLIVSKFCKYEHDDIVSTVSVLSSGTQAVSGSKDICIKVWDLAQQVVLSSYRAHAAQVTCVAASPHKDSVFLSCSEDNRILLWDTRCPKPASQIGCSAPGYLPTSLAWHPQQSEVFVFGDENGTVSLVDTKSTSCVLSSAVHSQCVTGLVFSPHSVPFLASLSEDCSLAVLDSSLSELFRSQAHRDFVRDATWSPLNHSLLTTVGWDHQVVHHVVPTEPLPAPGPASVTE
# T1 sequence (O14744 whole entry): as the sequence (O14744 whole entry) above
# T1 sequence (Q9BQA1 whole entry, further chain): as the sequence (Q9BQA1 whole entry) above
molecule,measurement,setting,value
CC(=O)N[C@H](C(=O)N1CCC[C@H]1C(=O)N[C@H]1CCCCC[C@@H](C(=O)N[C@@H](CC(=O)O)C(=O)N[C@@H](C)C(=O)N[C@@H](CC(C(=O)O)C(=O)O)C(N)=O)NC(=O)[C@H](Cc2ccc([N+](=O)[O-])cc2)NC(=O)[C@H](CCC(N)=O)NC1=O)C(C)C,inhibition,Flp-In-T-REx-293 [1],Active
same,inhibition,Flp-In-T-REx-293 [2],Active
same,IC50,[3],0.654 µM
Ac-SRVVPGQFDDAD-NH2,Ki,PRMT5/MEP50 complex [4],1.8 µM
CC(=O)N[C@H](C(=O)N1CCC[C@@H]1C(=O)N[C@H]1CCCCC[C@@H](C(=O)N[C@@H](CC(=O)O)C(=O)N[C@@H](C)C(=O)N[C@@H](CC(C(=O)O)C(=O)O)C(=O)N[C@@H](CCCCNC(=S)Nc2ccc3c(c2)C(=O)OC32c3ccc(O)cc3Oc3cc(O)ccc32)C(N)=O)NC(=O)[C@H](Cc2ccc([N+](=O)[O-])cc2)NC(=O)[C@H](CCC(N)=O)NC1=O)C(C)C,Kd,PRMT5/MEP50 complex [5],0.089 µM
CC(=O)N[C@H](C(=O)N1CCC[C@H]1C(=O)N[C@H]1CC/C=C/C[C@H](C(=O)N[C@@H](CC(=O)O)C(=O)N[C@@H](C)C(=O)N[C@@H](CC(=O)O)C(=O)N[C@@H](CCCCNC(=S)Nc2ccc3c(c2)C(=O)OC32c3ccc(O)cc3Oc3cc(O)ccc32)C(N)=O)NC(=O)[C@H](Cc2ccccc2)NC(=O)[C@H](CCC(N)=O)NC1=O)C(C)C (Ac-VP[Hag]QF[dAllylGly]DADK(FITC)-NH2; staple (E) 3-6),Kd,PRMT5/MEP50 complex [5],> 2 µM
Ac-VPGQFDDAD-NH2,IC50,PRMT5/MEP50 complex [6],5.3 µM
same,half-life,[7],4.4 h
same,Ki,PRMT5/MEP50 complex [4],0.862 µM
same,IC50,PRMT5/MEP50 complex [8],2.49 µM
CC(=O)N[C@H](C(=O)N1CCC[C@H]1C(=O)N[C@H]1CCCCC[C@H](C(=O)N[C@@H](CC(=O)O)C(=O)N[C@@H](C)C(=O)N[C@@H](CC(=O)O)C(=O)N[C@@H](CCCCNC(=S)Nc2ccc3c(c2)C(=O)OC32c3ccc(O)cc3Oc3cc(O)ccc32)C(N)=O)NC(=O)[C@H](Cc2ccccc2)NC(=O)[C@H](CCC(N)=O)NC1=O)C(C)C,Kd,PRMT5/MEP50 complex [5],> 2 µM
CC(C)[C@H](NC(=O)[C@H](CCCNC(=N)N)NC(=O)[C@H](CO)NC(=O)COCCOCCNC(=S)Nc1ccc2c(c1)C(=O)OC21c2ccc(O)cc2Oc2cc(O)ccc21)C(=O)N[C@H](C(=O)N1CCC[C@H]1C(=O)N[C@H]1CCNC(=O)C[C@H](C(=O)N[C@@H](CC(=O)O)C(=O)N[C@@H](C)C(=O)N[C@@H](CC(=O)O)C(N)=O)NC(=O)[C@H](Cc2ccccc2)NC(=O)[C@H](CCC(N)=O)NC1=O)C(C)C,Kd,PRMT5/MEP50 complex [5],> 2 µM
